An excerpt weighted towards active compounds, which were near 3.9% of everything screened.
tim10-1 inh: growth inhibitors of tim10-1 mutant yeast, primary screen, luminescence, uHTS. S. cerevisiae tim10-1 ts strain growth, BacTiter-Glo, 24 h. inhibition, % at 20 µM. 330,000 tested, 2.2% active. AID 463190, 2010;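 active = inhibition of at least 40%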;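 also: mutant grown at 25 °C; 0% = DMSO wells with yeast and 100% = wells holding no yeast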
tim23-1 inh: growth inhibitors of tim23-1 mutant yeast, primary screen, luminescence, uHTS; S. cerevisiae tim23-1 growth, BacTiter-Glo luminescence, 24 h; 330,000 tested, 1.3% active; inhibition, % at 20 µM; AID 463212, 2010;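 active = growth inhibition of the mutant yeast at or above 50%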;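 also: temperature-sensitive mutant grown at 25 °C; plate controls were DMSO-treated mutant yeast for no effect and medium wells lacking yeast for full effect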
CHOP UPR activ: activators of apoptotic CHOP UPR arm, primary screen, cell-based, CHO-CHOP luciferase reporter, luminescence, uHTS | AID 449763, 2010 | activation, % at 10 µM | UPR activation; percent of tunicamycin response over DMSO baseline | 330,000 tested, 0.34% active;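 active = at 10 µM dose, activation of 40% or more, normalized to positive control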;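 also: 100% = tunicamycin at 10 µg/mL and 0% = DMSO alone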
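Assay system: CHO-CHOP cells, stable luciferase reporter of PERK-eIF2a-CHOP signalling / Buffer or medium: F12 plus 10% serum / Compound dosing: one dose, 10 µM in 0.5% DMSO / Times: 6 h compound treatment, 37 °C / Technique: luciferase luminescence / Read-out: % reporter activation, DMSO baseline versus tunicamycin full activation / Benchmarks: tunicamycin and DMSO controls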
XBP1 UPR activ: activators of adaptive XBP1 UPR arm, primary screen, cell-based, CHO-XBP1 luciferase reporter, luminescence, uHTS; IRE1-XBP1 UPR activation; percent of tunicamycin response, DMSO as zero; 330,000 tested, 0.33% active; activation, % at 20 µM;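 active = versus positive control, 20 µM dose yields 30% or more activation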;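 also: 100% = tunicamycin at 10 µg/mL and 0% = DMSO only wells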
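incubation = overnight seeding at 37 °C, 6 h compound treatment at 37 °C | assay system = CHO-XBP1 cells stably carrying IRE1-XBP1-driven luciferase reporter | input = 1000 cells per well | detection = luciferase luminescence | dosing = single point, 20 µM final compound, 1% DMSO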
TIM10 inh: growth inhibitors of isogenic TIM10 control yeast, primary screen, counter-screen for tim10-1 yeast inhibitor project, luminescence, uHTS; S. cerevisiae TIM10 strain growth, BacTiter-Glo luminescence, 24 h; inhibition, % at 10 µM; 330,000 tested, 1.4% active;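 active = inhibition of 40% or more at the single tested concentration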;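 also: wild-type TIM10 isogenic control strain grown at permissive 25 °C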
tim10-1 conf: growth inhibitors of tim10-1 mutant yeast, confirmation, single concentration, luminescence, S. cerevisiae; inhibition, % at 20 µM; shares compounds with tim10-1 inh; S. cerevisiae tim10-1 ts strain growth, BacTiter-Glo, 24 h; AID 463213, 2010; 7,400 tested, 56% active;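 active = inhibition of yeast growth at or above a set limit in either of two repeat tests at 20 µM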;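 also: tim10-1 mutant grown at permissive 25 °C to find synthetic lethal compounds; 0% = DMSO yeast wells and 100% = medium wells without yeast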
TIM10 conf: growth inhibitors of wild-type TIM10 yeast, confirmation, counter-screen for tim10-1 synthetic lethality project, single concentration, luminescence, S. cerevisiae; shares compounds with TIM10 inh; S. cerevisiae tim10 strain growth, BacTiter-Glo luminescence, 24 h; inhibition, % at 10 µM; 4,600 tested, 63% active;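 active = inhibition of yeast growth at or above a set limit in either of two replicates at 10 µM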;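 also: this counterscreen used the strain with wild-type TIM10; 0% = yeast with DMSO and 100% = medium wells lacking yeast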
tim23-1 confirm: tim23-1 mutant yeast growth inhibitors, confirmation, luminescence, single concentration | shares compounds with tim23-1 inh | S. cerevisiae tim23-1 growth, BacTiter-Glo luminescence, 24 h | inhibition, % at 20 µM | 4,400 tested, 83% active | AID 463218, 2010;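 active = inhibition above about 39% in either of two replicate wells at 20 µM, limit read from the data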;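 also: temperature-sensitive tim23-1 mutant grown at 25 °C; 0% = DMSO wells with yeast and 100% = medium wells without yeast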
Starred values were filed as active, the others as inactive.

`O=C(CSCc1ccccc1Br)N/N=C/c1ccc2c(c1)OCO2` gave tim10-1 inh 51*, tim23-1 inh 60*, CHOP UPR activ 8, XBP1 UPR activ -2, TIM10 inh 33, tim10-1 conf 46* and tim23-1 confirm 50*.
For O=C(Oc1c(Cl)cc(Cl)c2cccnc12)c1cccc([N+](=O)[O-])c1 the results were tim10-1 inh 51*, tim23-1 inh 63*, CHOP UPR activ 0, XBP1 UPR activ 7, TIM10 inh 50*, tim10-1 conf 28, TIM10 conf -27 and tim23-1 confirm 73*.
`O=C(/C=C/c1ccc(F)cc1)c1ccccc1Br` gave tim10-1 inh 47*, tim23-1 inh 62*, CHOP UPR activ 5, XBP1 UPR activ 8, TIM10 inh 44*, tim10-1 conf 64*, TIM10 conf 64* and tim23-1 confirm 58*.
`O=C(O)c1cc(S(=O)(=O)NCC2COc3ccccc3O2)ccc1Cl` (stereo not drawn) gave tim10-1 inh -20, tim23-1 inh -9, CHOP UPR activ 1, XBP1 UPR activ 0 and TIM10 inh 6.
`N/C(=N\OC(=O)c1cccc(Cl)c1)c1cccnc1` gave tim10-1 inh 16, tim23-1 inh 39, CHOP UPR activ 3, XBP1 UPR activ -3 and TIM10 inh 21.
For CCN1/C(=C/C(C)=C/c2sc3ccccc3[n+]2CC)Sc2ccccc21 the results were tim10-1 inh 80*, tim23-1 inh 82*, CHOP UPR activ -9, XBP1 UPR activ -11, TIM10 inh 79*, tim10-1 conf 76*, TIM10 conf 88* and tim23-1 confirm 82*.
CC1=CC(=O)C=C(C)C1=NOc1ccccc1[N+](=O)[O-] was read as tim10-1 inh 78*, tim23-1 inh 66*, CHOP UPR activ 6, XBP1 UPR activ 28, TIM10 inh 72*, tim10-1 conf 76*, TIM10 conf 18 and tim23-1 confirm 83*.
For CC(C)(C)OC(=O)C[C@@H]1C/C=C\C[C@@H](CC(=O)N(CCO)Cc2ccccc2)C(=O)N[C@@H](c2ccccc2)COC1=O the results were tim10-1 inh 16, tim23-1 inh -1, CHOP UPR activ 2, XBP1 UPR activ -2 and TIM10 inh -2.
`O=S(=O)(c1cccs1)N1CCN(c2ccnc3cc(Cl)ccc23)CC1` gave tim10-1 inh 45*, tim23-1 inh 51*, CHOP UPR activ -1, XBP1 UPR activ -2, TIM10 inh 23, tim10-1 conf 35* and tim23-1 confirm 44*.
Cc1ccc(SCC(=O)OCn2nnc3ccccc3c2=O)cc1C was read as tim10-1 inh 42*, tim23-1 inh 67*, CHOP UPR activ 0, XBP1 UPR activ 0, TIM10 inh 26, tim10-1 conf 26 and tim23-1 confirm 51*.
Screening Cc1ccc(C(C)C)c(OCc2nn(CC(=O)c3ccc(OC(F)F)cc3)c3[n+]2CCCCC3)c1 returned tim10-1 inh 30, tim23-1 inh 17, CHOP UPR activ 2, XBP1 UPR activ 5 and TIM10 inh 22.
Screening O=[N+]([O-])c1cccc(-c2csc(Nc3ccccc3)n2)c1 returned tim10-1 inh 50*, tim23-1 inh 86*, CHOP UPR activ 4, XBP1 UPR activ -1, TIM10 inh 64*, tim10-1 conf 59*, TIM10 conf 66* and tim23-1 confirm 67*.
O=C(CCNS(=O)(=O)c1ccc(Br)cc1)NC1CCC(O)CC1 (stereo not drawn) was read as tim10-1 inh 10, tim23-1 inh 8, CHOP UPR activ 4, XBP1 UPR activ 0 and TIM10 inh 4.

Screening results (PubChem)
